One data set deals with Jurkat. Put plainly: Growth inhibition of human Jurkat cells incubated for 72 hrs by MTT assay. The class given is functional. In outline: (§1)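 Leukemia lines were grown in RPMI-1640; the CEM^Vbl-100 medium also contained 100 ng/mL vinblastine. Cells were seeded at 8 × 10³ per well and left 18 h at 37 °C, 5% CO2. Medium was then replaced with fresh medium holding graded compound concentrations (DMSO stocks), in triplicate, for 72 h. Viability was read by MTT, and GI50 = concentration inhibiting proliferation 50%.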
In general terms: Formazan colour is commonly taken as a measure of viable cells.

A further data set relates to HL-60. Kind of data set: Growth inhibition of human HL60 cells incubated for 72 hrs by MTT assay. The data set is classed as functional. The following applies: HL-60, 72 h. In outline: as §1
In another data set the test system is RS4-11. Kind of data set: Growth inhibition of human RS4:11 cells incubated for 72 hrs by MTT assay. The following applies: RS4-11, 72 h. The class given is functional. In outline: as §1
Another data set has as its system MCF7. Put plainly: Growth inhibition of human MCF7 cells incubated for 72 hrs by MTT assay. The class given is functional. The following applies: MCF7, 72 h.
The subject of the next data set is HeLa. Put plainly: Growth inhibition of human HeLa cells incubated for 72 hrs by MTT assay. The class given is functional.
Another data set deals with HT-29. Kind of data set: Growth inhibition of human HT-29 cells incubated for 72 hrs by MTT assay. The class given is functional. The following applies: HT-29, 72 h.
A short description of data set [1]: Growth inhibition of human PBL cells incubated for 72 hrs by MTT assay. The data set is classed as cell-based. The following applies: PBL cells (peripheral blood lymphocytes). In outline: (§2)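 PBL from healthy donors were isolated on a Lymphoprep gradient, held overnight in RPMI-1640 with 10% FBS, and the non-adherent cells resuspended at 5 × 10^5 cells/mL. Proliferating cultures got 2.5 µg/mL PHA; resting cultures got none. Compound was added at several concentrations for 72 h and viability read by MTT. GI50 reported as mean ± SEM of three experiments.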

The nature of data set [2]: Growth inhibition of PHA-stimulated human PBL cells incubated for 72 hrs by MTT assay. The following applies: PHA-stimulated PBL cells (peripheral blood lymphocytes). The data set is classed as cell-based. In outline:
as §2

The next data set relates to CCRF-CEM. Put plainly: Growth inhibition of human CEM cells incubated for 72 hrs by MTT assay. The class given is functional. In outline: as §1
Data set [3] in a line: Growth inhibition of multidrug-resistant human CEM/VBL100 cells incubated for 72 hrs by MTT assay. The class given is functional. The following applies: CEM/VBL100, 72 h. In outline: as §1
The next data set concerns the target Tubulin (Bos taurus) (UniProt Q6B856+Q862L2+Q862F3). Put plainly: Inhibition of [3H]colchicine binding to bovine brain tubulin at 5 uM relative to control. A digest of the protocol: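 Bovine brain tubulin at 1 µM was incubated with 5 µM [3H]colchicine and the test compound at 5 µM. Inhibition of colchicine binding was measured relative to a control.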
Data set [4] in a line: Time-dependent metabolic stability in human liver microsomes at 10 uM incubated for 30 mins in presence of NADPH by HPLC analysis. The data set is classed as ADME, Microsome. The following applies: 0.5 h. In outline: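 Pooled mixed-gender HLMs (0.5 mg/mL) plus 1 mM NADPH in 0.1 M KH₂PO₄ pH 7.4, compound 10 μM final, 37 °C. Reaction started with microsomes after 3-min equilibration. Stopped with ice-cold acetonitrile at 0, 2, 5, 15, 30 min, then HPLC-fluorescence of supernatant. Percent remaining vs 0 min (mean ± SD, n = 3). Half-life = 0.693/k from linear regression of Ln % remaining vs time.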
A general note: Liver microsomes are a subcellular fraction often used to study metabolism.

Data set [5] in a line: Metabolic stability in human liver microsomes at 10 uM incubated for 30 mins in phosphate buffer at pH 7.4 by HPLC analysis. The data set is classed as ADME, Microsome. The following applies: pH 7.4, 0.5 h. In outline: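 Test compound (10 μM, final) incubated at 37 °C with pooled mixed-gender HLMs (0.5 mg/mL) in 0.1 M KH₂PO₄ pH 7.4 without NADPH. Sampled at 0 and 30 min, quenched with ice-cold acetonitrile, centrifuged, supernatant analysed by HPLC with fluorescence detection (ex 344/em 493 nm). Percent remaining calculated from peak area relative to 0 min; mean ± SD, n = 3.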

Data set [6] is described as follows: Metabolic stability in human liver microsomes assessed as half life at 10 uM incubated for 30 mins in presence of NADPH by HPLC analysis. The data set is classed as ADME, Microsome. A digest of the protocol: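 Compound (10 µM) was incubated at 37 °C with 0.5 mg/mL pooled HLMs and 1 mM NADPH in 0.1 M KH2PO4 pH 7.4, sampled at 0, 2, 5, 15 and 30 min. Controls without NADPH, or buffer only, ran 0 and 30 min. Parent was quantified by HPLC-fluorescence as % of the 0 min level, n = 3. t1/2 = 0.693/k, with k from regression of ln % remaining versus time.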

Data set [7] can be described thus: Metabolic stability in human liver microsomes at 10 uM incubated for 15 mins in presence of NADPH and non-selective CYP inhibitor quercetin by HPLC analysis. The class given is ADME, Microsome. The following applies: 0.25 h. In outline:
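Compound (10 µM) was incubated 0 and 15 min at 37 °C with pooled HLMs and 1 mM NADPH in 0.1 M KH2PO4 pH 7.4, with or without 100 µM quercetin. Parent remaining was measured by HPLC-fluorescence relative to 0 min; mean ± SD, n = 3.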

A short description of data set [8]: Selectivity ratio of GI50 for human PBL cells to GI50 for human Jurkat cells incubated for 72 hrs by MTT assay. A digest of the protocol:
(§3)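 Leukemia cells (CEM, DND-41, Jurkat) were grown in RPMI-1640 at 8×10³ cells/well and left 18 h. Donor PBL were gradient-separated, held overnight in RPMI-1640/10% FBS, and non-adherent cells set at 5×10^5 cells/mL without PHA (resting). Both were exposed 72 h to graded concentrations, read by MTT. The ratio is PBL GI50 over leukemia GI50.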

A short description of data set [9]: Stability in phosphate buffer at pH 7.4 at 10 uM incubated for 30 mins by HPLC analysis. The class given is physicochemical. The following applies: pH 7.4, 0.5 h. In outline:
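No microsomes or NADPH: compound (10 μM final) held in 0.1 M KH₂PO₄ pH 7.4 at 37 °C. Samples taken at 0 and 30 min, quenched with ice-cold acetonitrile, centrifuged, analysed by HPLC with fluorescence detection. Percent parent remaining relative to 0 min; mean ± SD, n = 3.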

The nature of data set [10]: Selectivity ratio of GI50 for human PBL cells to GI50 for human DND41 cells incubated for 72 hrs by MTT assay. In outline: as §3
Data set [11] can be described thus: Selectivity ratio of GI50 for human PBL cells to GI50 for human CEM cells incubated for 72 hrs by MTT assay. The data set is classed as functional. In outline:
as §3

A short description of data set [12]: Selectivity ratio of GI50 for PHA-stimulated human PBL cells to GI50 for human Jurkat cells incubated for 72 hrs by MTT assay. In outline: (§4)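 Leukemia cells (CEM, DND-41, Jurkat) were grown in RPMI-1640 at 8×10³ cells/well and left 18 h. Donor PBL were gradient-separated, held overnight, and non-adherent cells set at 5×10^5 cells/mL with 2.5 µg/mL PHA. Both were exposed 72 h at 37 °C to graded compound concentrations, read by MTT. The ratio is PBL GI50 over leukemia GI50.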

A short description of data set [13]: Selectivity ratio of GI50 for PHA-stimulated human PBL cells to GI50 for human DND41 cells incubated for 72 hrs by MTT assay. A digest of the protocol: as §4
Data set [14] is described as follows: Selectivity ratio of GI50 for PHA-stimulated human PBL cells to GI50 for human CEM cells incubated for 72 hrs by MTT assay. In outline:
as §4

From ChEMBL document CHEMBL4334446, “Evaluating the effects of fluorine on biological properties and metabolic stability of some antitubulin 3-substituted 7-phenyl-pyrroloquinolinones” (Eur J Med Chem, 2019) come the findings set out here.

Molecules are shown by their SMILES.

For orientation: GI50 means the concentration that inhibits growth by half. For orientation: inhibition means the change of the read-out against control, counted positive when it falls. Read a high inhibition as a response far below the control. Broadly, the half-life is how long it takes for the measured level to halve. Regarding `CCn1ccc2c3c(=O)cc(-c4ccccc4F)[nH]c3ccc21`, the GI50 with Jurkat was determined as 0.19 nM; in the data set with HL-60, 0.17 nM; in the data set on RS4-11, 0.09 nM; in the data set on MCF7 it was 247 nM; in the data set on HeLa, 1.2 nM; in the data set with HT-29 it was 1.1 nM. The GI50 in the data set on CCRF-CEM was determined as 3.1 nM; in data set [3], 1.1 nM. For the same compound, the GI50 at 72 h in data set [1] was 28000 nM; in data set [2] it was 15200 nM. This compound gave an inhibition on Tubulin (Bos taurus) of 77%. Further, the Stability result is “Unstable” in data set [4], “Stable” in data set [5], “Stable” in data set [7] and “Stable” in data set [9]. For the same compound, the half-life at 10 µM in [6] was 11.4 min. The RatioGI50 in data set [8], in data set [10], in data set [11], in data set [12], in data set [13] and in [14] was 10000 - 30000 throughout.

Consider `CCn1ccc2c3c(=O)cc(-c4ccccc4)[nH]c3ccc21`, for which the GI50 amounted to 0.5 nM in the data set with Jurkat; 0.5 nM with HL-60; 2 nM with RS4-11; 40 nM in the data set on MCF7; 11 nM with HeLa; 32 nM in the data set on HT-29. In addition, the GI50 with CCRF-CEM came out at 14 nM; in data set [3] it was 4 nM. Besides, the values for the GI50 at 72 h in data set [1] and in [2] were over 100000 nM and 7600 nM, respectively. On Tubulin (Bos taurus), this compound displayed an inhibition of 73%. Further, the Stability entry is “Unstable” in [4], “Stable” in [5], “Stable” in data set [7] and “Stable” in data set [9]. Also, the half-life at 10 µM in data set [6] was 17.3 min. Also, the RatioGI50 in [8], in data set [10], in data set [11], in [12], in [13] and in [14] was 10000 - 30000 each time.
